In one data set the test system is HDAC class IIa enzymes. The data set can be described thus: SAHA-mediated dose-dependent inhibition of [18F]FAHA accumulation in the brain. The format is in vivo, rhesus macaques. The note with it: pretreatment with increasing doses of SAHA; blood plasma.
The conditions of data set [1]: cited from earlier work.
A short description of data set [2]: Radioactivity and radiolabeled metabolites in blood plasma. The format is in vivo, rhesus macaques. In a few lines: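 Macaques received atropine and ketamine i.m., then isoflurane 1–3% in oxygen. Tracer was given i.v. via saphenous vein, and venous blood (0.5 mL) was drawn at 0, 1, 2, 3, 5, 10 and 30 min. Whole blood and plasma were gamma counted. Heparinized plasma was extracted with 3 volumes acetonitrile and run on radio-HPLC. Parent and metabolite fractions came from peak areas, expressed as %ID/mL.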

The nature of data set [3]: Dynamic PET/CT/MRI of the brain with compartmental pharmacokinetic modeling. The format is in vivo, rhesus macaques. The note with it: for k1 (influx rate constant) / k2 (efflux rate constant) / k3 rate constant: baseline. In a few lines:
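Four rhesus macaques (2 male, 2 female): atropine 0.04 mg/kg i.m., ketamine 10–15 mg/kg i.m., isoflurane 1–3% in oxygen; i.v. tracer via saphenous vein. Baseline dynamic PET with the 18F-labelled HDAC substrate and, separately, its 18F-labelled cleavage product. Carotid-derived plasma input was corrected by plasma-to-blood ratio and radio-HPLC metabolite fractions. Rate constants came from two-input, three-tissue-compartment fitting of regional brain time-activity curves.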

The conditions of data set [4]: up to 3 hours post radiotracer administration; ref Nishii et al., 2011; cited from earlier work.
For data set [5] the following is noted: at 30 min after the radiotracer administration; ref Nishii R, 2007; cited from earlier work.
In a further data set the test system is class IIa HDACs. The format is biochemical. As to conditions: non-radiolabeled FAHA; 10 ng enzyme, 30 min at 30°C.
Setting [6] is: ref Hendricks, et al 2011, Zeglis.

Like-named read-outs stand apart in the source and are kept apart here. Bounds are passed on as bounds.

As to `O=C(CCCCCCC(=O)Nc1ccccc1)NO` [SAHA, vorinostat], the “effect on circulation half-time and AUC of [18F]FAHA” value in the data set with HDAC class IIa enzymes was “dose-dependent log-linear increase”.
On to `Nc1ccccc1NC(=O)c1ccc(CN[11C](=O)OCc2cccnc2)cc1` [[^11C]MS-275], for which, in data set [1] (ref Hooker, et al 2010), the “accumulation in the brain (PET)” value is given as “did not accumulate in the brain” and the “blood-brain barrier (BBB) permeability” value is “poor”.
As to `O=C(O)C[18F]` [[^18F]FACE, [^18F]fluoroacetate], in data set [2] (30 min post [18F]FACE administration), the “[18F]fluoride in blood plasma” value was < 2 % of total radioactivity. Moreover, the “Partition of [18F]FACE-derived radioactivity in blood between RBCs and plasma” value in data set [2] (rhesus monkey, in vivo) is recorded as 70.2±8.4%. In addition, the brain-to-muscle concentration ratio in data set [3] (30 min post injection) is 0.78±0.28. In data set [3] (30 min post injection), the “whole brain-to-blood concentration ratio” value was 0.55±0.18. For the same compound, the “k1 (influx rate constant)” value in data set [3] (Amygdala) was 0.020 ± 0.035; in data set [3] (Cerebellum), 0.055 ± 0.054; in data set [3] (Hippocampus), 0.021 ± 0.034; in data set [3] (Inferior colliculus), 0.019 ± 0.045; in data set [3] (Nucleus accumbens), 0.056 ± 0.052; in data set [3] (Peri-aqueductal gray), 0.021 ± 0.044. The “k1 (influx rate constant)” value in data set [3] (Putamen) is listed as 0.024 ± 0.033; in data set [3] (Temporal cortex), 0.016 ± 0.046; in data set [3] (Thalamus), 0.020 ± 0.482; in data set [3] (White matter), 0.015 ± 0.019; in data set [3] (Whole brain), 0.045 ± 0.034. Moreover, the “k2 (efflux rate constant)” value in data set [3] (Amygdala) is 0.088 ± 0.063; in data set [3] (Cerebellum) it was 0.202 ± 0.125; in data set [3] (Hippocampus), 0.118 ± 0.031; in data set [3] (Inferior colliculus), 0.034 ± 0.024; in data set [3] (Nucleus accumbens) it was 0.179 ± 0.146; in data set [3] (Peri-aqueductal gray), 0.050 ± 0.034. The “k2 (efflux rate constant)” value was 0.059 ± 0.063 in data set [3] (Putamen); 0.037 ± 0.014 in data set [3] (Temporal cortex); 0.048 ± 0.067 in data set [3] (Thalamus); 0.089 ± 0.103 in data set [3] (White matter); 0.170 ± 0.145 in data set [3] (Whole brain). Besides, the k3 rate constant in data set [3] (Amygdala) turned out to be 0.047 ± 0.040; in data set [3] (Cerebellum), 0.044 ± 0.066; in data set [3] (Hippocampus), 0.054 ± 0.039; in data set [3] (Inferior colliculus) it was 0.022 ± 0.021; in data set [3] (Nucleus accumbens), 0.025 ± 0.034; in data set [3] (Peri-aqueductal gray), 0.026 ± 0.023. The k3 rate constant is recorded as 0.026 ± 0.031 in data set [3] (Putamen); 0.033 ± 0.018 in data set [3] (Temporal cortex); 0.022 ± 0.022 in data set [3] (Thalamus); 0.029 ± 0.022 in data set [3] (White matter); 0.033 ± 0.065 in data set [3] (Whole brain). Besides, the “efflux rate constant k2FACE relative to that of [18F]FAHA” value in data set [3] (fold less than [18F]FAHA) fell in the range of 4 to 10 fold. In addition, the “[18F]fluorocitrate anabolite in blood” value in data set [4] is on record as “not detectable”.
Turning to `O=C(CCCCCCC(=O)Nc1ccc([18F])cc1)NO` [[^18F]SAHA, [^18F]suberoylanilide hydroxamic acid], in data set [1] (setting [6]), the “accumulation in the brain (PET)” value is recorded as “did not accumulate in the brain” and the “washout from the brain” value is “excessive washout”.
For the compound `O=C(C[18F])NCCCCCC(=O)Nc1ccccc1` [[^18F]FAHA, 6-([^18F]fluoroacetamido)-1-hexanoicanilide], in data set [2] (by 30 min post injection), the “fraction of [18F]FAHA catabolized to [18F]FACE in blood plasma” value is “almost all”. Besides, the “accumulation of [18F]FAHA in the brain” value in data set [5] is “significant accumulation”. The “k1 (influx rate constant)” value in data set [3] (Amygdala) is listed as 0.512 ± 0.1283; in data set [3] (Cerebellum), 0.645 ± 0.2594; in data set [3] (Hippocampus), 0.595 ± 0.071; in data set [3] (Inferior colliculus), 0.706 ± 0.2366; in data set [3] (Nucleus accumbens), 0.626 ± 0.5812; in data set [3] (Peri-aqueductal gray), 0.619 ± 0.2961. The “k1 (influx rate constant)” value is 0.708 ± 0.3726 in data set [3] (Putamen); 0.438 ± 0.2453 in data set [3] (Temporal cortex); 0.765 ± 0.4308 in data set [3] (Thalamus); 0.463 ± 0.2052 in data set [3] (White matter); 0.424 ± 0.2637 in data set [3] (Whole brain). For the same compound, the “k2 (efflux rate constant)” value is 0.493 ± 0.118 in data set [3] (Amygdala); 1.001 ± 0.475 in data set [3] (Cerebellum); 0.883 ± 0.738 in data set [3] (Hippocampus); 0.644 ± 0.312 in data set [3] (Inferior colliculus); 1.181 ± 1.6532 in data set [3] (Nucleus accumbens); 0.554 ± 0.256 in data set [3] (Peri-aqueductal gray). For the same compound, the “k2 (efflux rate constant)” value in data set [3] (Putamen) was 0.731 ± 0.617; in data set [3] (Temporal cortex), 0.558 ± 0.2452; in data set [3] (Thalamus), 0.604 ± 0.365; in data set [3] (White matter), 0.810 ± 0.269; in data set [3] (Whole brain) it was 0.611 ± 0.5713. The k3 rate constant in data set [3] (Amygdala) amounted to 0.259 ± 0.093; in data set [3] (Cerebellum), 0.380 ± 0.279; in data set [3] (Hippocampus) it was 0.279 ± 0.213; in data set [3] (Inferior colliculus), 0.267 ± 0.108; in data set [3] (Nucleus accumbens), 0.401 ± 0.296; in data set [3] (Peri-aqueductal gray) it was 0.236 ± 0.088. Besides, the k3 rate constant turned out to be 0.328 ± 0.079 in data set [3] (Putamen); 0.158 ± 0.056 in data set [3] (Temporal cortex); 0.192 ± 0.032 in data set [3] (Thalamus); 0.187 ± 0.135 in data set [3] (White matter); 0.192 ± 0.222 in data set [3] (Whole brain). The “whole brain Ki of [18F]FAHA relative to Ki of [18F]FACE” value in data set [3] (whole brain) is “about 50 fold”. For the same compound, in the data set with class IIa HDACs, the “Kcat values for class IIa HDACs compared with other classes of HDACs” value is on record as “two orders of magnitude higher”.

The values above are taken from PMC3540799 (NeuroImage, 2012).
